Our source for the IC50, Ki and inhibition values is ChEMBL document CHEMBL1139083, “Discovery of 2-iminobenzimidazoles as a new class of trypanothione reductase inhibitor by high-throughput screening” (Bioorg Med Chem Lett, 2007).

The nature of test [1]: Inhibition of Trypanosoma brucei rhodesiense trypanothione reductase. The gist of the method: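 Automated photometric TR assay adapted to 384-well format. The rate of TNB formation was followed continuously at 412 nm for 15 min at room temperature.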
In test [2] the test system is Trypanosoma brucei rhodesiense. Nature of the test: Trypanocidal activity against Trypanosoma brucei rhodesiense. Format: functional, organism-based.
A further test has as its system HT-29. Nature of the test: Cytotoxicity against human HT29 cells. The test is classed as functional, cell-based.
Test [3] addresses T1, Glutathione reductase, mitochondrial (Homo sapiens, UniProt P00390).
T1 sequence (P00390 whole entry): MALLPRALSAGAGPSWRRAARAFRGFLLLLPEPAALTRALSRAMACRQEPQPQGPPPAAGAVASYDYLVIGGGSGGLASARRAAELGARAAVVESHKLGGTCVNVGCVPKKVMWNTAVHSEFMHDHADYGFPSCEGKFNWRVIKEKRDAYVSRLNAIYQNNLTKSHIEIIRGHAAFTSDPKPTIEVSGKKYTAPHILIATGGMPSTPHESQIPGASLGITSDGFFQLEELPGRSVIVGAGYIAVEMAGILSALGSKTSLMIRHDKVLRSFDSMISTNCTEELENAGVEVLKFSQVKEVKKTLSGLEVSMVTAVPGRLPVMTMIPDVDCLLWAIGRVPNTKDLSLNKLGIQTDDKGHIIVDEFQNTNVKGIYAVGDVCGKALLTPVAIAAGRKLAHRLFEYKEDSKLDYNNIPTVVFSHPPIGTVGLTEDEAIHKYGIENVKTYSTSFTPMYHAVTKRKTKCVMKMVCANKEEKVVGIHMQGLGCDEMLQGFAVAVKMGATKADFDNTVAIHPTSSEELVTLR
Nature of the test: Inhibition of human glutathione reductase. The essentials: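 GR assay adapted from the TR screening protocol, using higher enzyme and G[S]₂ levels because of the higher K_m. The rate of TNB formation was recorded continuously at 412 nm over 15 min at room temperature.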

In test [4] the test system is Trypanosoma brucei rhodesiense. Nature of the test: Inhibition of Trypanosoma brucei rhodesiense trypanothione reductase at 25 uM.

Take `CCN(CC)CCn1c(=N)n(CC(=O)c2ccc(Cl)c(Cl)c2)c2ccccc21`: the IC50 in test [1] turned out to be 10 µM.
On the same count and under the same terms, for `N=c1n(CCN2CCOCC2)c2ccccc2n1CC(O)COc1ccccc1` (stereo unspecified) the value was above 100 µM.
Turning to `N=c1n(CCOCCOCCn2c(=N)n(Cc3ccccc3)c3ccccc32)c2ccccc2n1Cc1ccccc1`, the IC50 is 4 µM in test [1], 1300 nM in test [2], 144 µM in the test with HT-29 and above 100 µM in test [3]. In test [1], this compound had an inhibition constant (Ki) of 1.9 µM.
In test [1], `CCN(CC)CCn1c(=N)n(CC(=O)c2ccc(-c3ccccc3)cc2)c2ccccc21` gave an IC50 of 25 µM.
Regarding `Cc1ccc(OCC(O)Cn2c(=N)n(CCN3CCOCC3)c3ccccc32)cc1` (stereo unspecified), the IC50 in test [1] was above 100 µM.
Same read-out and setting: for `CCN(CC)CCn1c(=N)n(CCOc2ccccc2)c2ccccc21` the value was 8 µM.
Same read-out and setting: for `N=c1n(CCN2CCCCC2)c2ccccc2n1CC(O)COc1ccccc1` (stereo unspecified) the value was 5 µM; for `N=c1n(CCOc2ccccc2)c2ccccc2n1CCN1CCCCC1`, 4 µM.
In turn, `C=CCn1c(=N)n(CC(O)c2ccc(OCC)cc2)c2ccccc21` (stereo unspecified) showed an inhibition in test [4] of 6%. The IC50 in test [1] was above 100 µM.
The compound `Cc1ccc(C(O)Cn2c(=N)n(CCN3CCCCC3)c3ccccc32)cc1` (stereo unspecified) returned an IC50 in test [1] of 16 µM.
In the case of `N=c1n(CCN2CCCCC2)c2ccccc2n1CC(O)c1ccc(Cl)c(Cl)c1` (stereo unspecified), the IC50 in test [1] was 4 µM; in test [2], 200 nM; in the test on HT-29, 9 µM; in test [3] it was above 100 µM. The compound also displayed an inhibition constant (Ki) in test [1] of 3.6 µM.
With `Cc1ccc(OCC(O)Cn2c(=N)n(CCN3CCCCC3)c3ccccc32)cc1` (stereo unspecified), the IC50 in test [1] came out at 9 µM.
Take `CCCCn1c(=N)n(CC(O)c2ccc(Br)cc2)c2ccccc21` (stereo unspecified): the inhibition in test [4] came out at 42%. For the same compound, the IC50 in test [1] was above 100 µM.
Compound `COc1ccc(C(O)Cn2c(=N)n(CCN3CCCCC3)c3ccccc32)cc1` (stereo unspecified) had an inhibition in test [4] of 85%. In test [1], half-maximal inhibition (IC50) was put at 24 µM.
`CC(=O)/N=c1/n(CCOc2ccccc2)c2ccccc2n1CCN1CCCCC1` registered an IC50 in test [1] above 100 µM.
As to `c1ccc(OCCNc2ccccc2NCCN2CCCCC2)cc1`, in test [1], the IC50 is above 100 µM.
As to `CCN(CC)CCn1c(=N)n(CC(=O)c2ccc(C)cc2)c2ccccc21`, the inhibition in test [4] is 91%. Further, in test [1], the midpoint of inhibition, the IC50, lay at 7 µM.
As to `CCN(CC)CCn1c(=N)n(CC(O)c2ccc(Cl)c(Cl)c2)c2ccccc21` (stereo unspecified), the IC50 in test [1] turned out to be 9 µM.
In turn, `CC(C)(C)C(O)Cn1c(=N)n(CCN2CCCCC2)c2ccccc21` (stereo unspecified) yielded an inhibition in test [4] of 66%. The compound further gave an IC50 in test [1] above 100 µM.
`Cc1ccc(C(O)Cn2c(=N)n(CCN(C)C)c3ccccc32)cc1` (stereo unspecified): the IC50 in test [1] is 29 µM.
Same read-out and setting: for `CN1CCCC(n2c(=N)n(CCOc3ccccc3)c3ccccc32)C1` (stereo unspecified) the value was above 100 µM.
`C=CCn1c(=N)n(CCN(CC)CC)c2ccccc21`: in test [4], the inhibition turned out to be 31%. In addition, the IC50 in test [1] was above 100 µM.
`CCn1c(=N)n(CCOCCOCCn2c(=N)n(CC)c3ccccc32)c2ccccc21` registered an IC50 in test [1] above 100 µM.
Regarding `CCN(CC)CCn1c(=N)n(CC(O)c2ccc(C)cc2)c2ccccc21` (stereo unspecified), the IC50 in test [1] amounted to 19 µM.
For `N=c1n(CCCCCOc2ccccc2)c2ccccc2n1CCN1CCCCC1`, 8 µM corresponded to half-maximal inhibition in test [1] (IC50).
Still for that read-out and setting: for `N=c1n(CCCOc2ccccc2)c2ccccc2n1CCN1CCCCC1` the value was 7 µM; for `N=c1n(CCN2CCCCC2)c2ccccc2n1CC(O)COc1ccc(Cl)cc1Cl` (stereo unspecified), 5 µM.
In the case of `CN(C)CCn1c(=N)n(CC(O)c2ccc(Cl)c(Cl)c2)c2ccccc21` (stereo unspecified), the inhibition in test [4] was determined as 92%. Further, the IC50 is 10 µM in test [1], 600 nM in test [2], 46 µM in the test with HT-29 and above 100 µM in test [3]. Besides, the Ki in test [1] was found to be 5.4 µM.
For `Cc1ccc(C(O)Cn2c(=N)n(CCCN(C)C)c3ccccc32)cc1` (stereo unspecified), in test [1], inhibition was half-maximal at 35 µM (IC50).
Still for that read-out and setting: for `CCN(CC)CCn1c(=N)n(CCN(CC)CC)c2ccccc21` the value was 59 µM.
As to `N=c1n(Cc2ccccc2)c2ccccc2n1CC(O)c1ccc(Cl)cc1` (stereo unspecified), in test [4], the inhibition was 32%. In test [1], this compound had an IC50 above 100 µM.
